Measurements: ChEMBL document CHEMBL1153525, “Adenosine A2A receptor-antagonist/dopamine D2 receptor-agonist bivalent ligands as pharmacological tools to detect A2A-D2 receptor heteromers” (J Med Chem, 2009)
Activity calls are given as the source filed them. The calls are words filed in the database; no cut-off is given here.

Columns and labels:
[1] = biological target: Adenosine A2A receptor (Homo sapiens) (UniProt P29274); test: Agonist activity at human A2aR expressed in HEK293 cells assessed as cAMP accumulation at 10 uM
Target sequence in this assay (P29274 whole entry, canonical isoform): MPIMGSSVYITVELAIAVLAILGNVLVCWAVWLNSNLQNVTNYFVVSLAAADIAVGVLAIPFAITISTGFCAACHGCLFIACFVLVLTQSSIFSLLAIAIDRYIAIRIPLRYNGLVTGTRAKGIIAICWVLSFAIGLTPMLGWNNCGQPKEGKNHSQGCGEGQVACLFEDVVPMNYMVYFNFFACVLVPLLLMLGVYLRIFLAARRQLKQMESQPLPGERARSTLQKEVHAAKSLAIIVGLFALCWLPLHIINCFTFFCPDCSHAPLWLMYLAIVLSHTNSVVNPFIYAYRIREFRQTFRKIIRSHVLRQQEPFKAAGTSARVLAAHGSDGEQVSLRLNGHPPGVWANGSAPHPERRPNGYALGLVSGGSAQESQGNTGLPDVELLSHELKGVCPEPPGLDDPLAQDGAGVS

[2] = biological target: Adenosine A2A receptor (Homo sapiens) (UniProt P29274); test: Displacement of [3H]ZM241385 from human A2AR expressed in mouse Ltk cells at 1 uM by scintillation counting relative to control
Target sequence in this assay (P29274 whole entry, looked up, canonical isoform): as the sequence (P29274 whole entry, canonical isoform) above

[3] = biological target: Adenosine A2A receptor (Homo sapiens) (UniProt P29274); test: Displacement of [3H]ZM241385 from human A2aR expressed in mouse Ltk cells at 1 uM by scintillation counting relative to control; type: cell-based
In short: (§1)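 Mouse Ltk fibroblasts were transiently transfected with human A2AR, human D2R (long isoform) or both, and membranes were prepared 48 h later. Membranes were incubated 2 h at 25 °C in 50 mM Tris-HCl pH 7.4 with 10 mM MgCl2 and 2 U/mL ADA, plus 2.1 nM [3H]ZM241385 or 1.9 nM [3H]YM09151-2 and 1 μM test compound. Bound ligand was counted after filtration and expressed as % of specific binding without displacer; three independent experiments.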
Target sequence in this assay (P29274 whole entry, canonical isoform): as above

[4] = biological target: Adenosine A2A receptor (Homo sapiens) (UniProt P29274); test: Displacement of [3H]ZM241385 from human A2aR/D2R (long isoform) coexpressed in mouse Ltk cells by scintillation counting; type: cell-based
In short: as §1
Target sequence in this assay (P29274 whole entry, canonical isoform): as above

[5] = biological target: Adenosine A2A receptor (Homo sapiens) (UniProt P29274); test: Antagonist activity at human A2aR expressed in HEK293 cells assessed as inhibition of CGS-21680-induced cAMP production at 10 uM; type: functional, cell-based
In short: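 Human A2AR was transiently expressed in HEK-293 cells, which were held 16 h serum-free with 1.5 U/mL ADA and used 48 h post-transfection. Cells were preincubated 10 min at 37 °C with 50 μM zardaverine, 10 mM MgCl2 and 1.5 U/mL ADA. Ligand at 10 μM was given alone, or 10 min before 200 nM CGS 21680 (10-15 min). cAMP was measured by [3H]cAMP assay, as % of CGS 21680 response; three independent experiments.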
Target sequence in this assay (P29274 whole entry, canonical isoform): as above

[6] = tested on: Dopamine D2 receptor (Homo sapiens); test: Displacement of [3H]YM09151-2 from human A2aR/D2R (long isoform) heteromer expressed in mouse Ltk cells by scintillation counting
[7] = Displacement of [3H]YM09151-2 from D2R (long isoform) dimer in lamb striatum membrane low affinity macroscopic equilibrium dissociation constant by scintillation counting; type: cell membranes, Ovis aries
In short: (§2)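 Lamb striatal membranes (0.3-0.5 mg protein/mL) were incubated 2 h at 25 °C in 50 mM Tris-HCl pH 7.4 with 10 mM MgCl2 and 2 U/mL ADA. Radioligand was 2.1 nM [3H]ZM241385 (A2AR) or 0.9 nM [3H]YM09151-2 (D2R), against 11 competitor concentrations from 0.1 nM to 50 μM in triplicate. Nonspecific binding used 50 μM unlabeled radioligand. After GF/C filtration, counts were fitted to a two-state dimer model for KDB1 and KDB2; three experiments.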

[8] = biological target: D(2) dopamine receptor (Homo sapiens) (UniProt P14416); test: Agonist activity at human D2R receptor expressed In HEK293 cells assessed as decrease in forskolin-induced cAMP level at 10 uM; type: functional, cell-based; design: scale not given: the % may be the effect or the level left
D(2) dopamine receptor (Homo sapiens), sequence (P14416 whole entry, canonical isoform): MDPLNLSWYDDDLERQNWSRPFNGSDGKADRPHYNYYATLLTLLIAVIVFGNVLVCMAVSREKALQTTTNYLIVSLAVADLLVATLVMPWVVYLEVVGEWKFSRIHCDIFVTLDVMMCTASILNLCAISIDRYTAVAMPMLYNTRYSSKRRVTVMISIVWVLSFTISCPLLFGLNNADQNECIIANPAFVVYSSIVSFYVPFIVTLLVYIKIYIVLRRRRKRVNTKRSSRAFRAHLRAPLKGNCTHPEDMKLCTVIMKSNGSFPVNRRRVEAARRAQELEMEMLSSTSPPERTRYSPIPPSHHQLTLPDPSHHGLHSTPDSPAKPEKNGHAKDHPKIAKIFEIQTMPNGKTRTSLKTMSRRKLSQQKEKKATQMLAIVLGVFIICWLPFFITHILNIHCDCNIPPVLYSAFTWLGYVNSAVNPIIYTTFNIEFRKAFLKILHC
In short: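 HEK-293 cells transiently transfected with human D2R (long isoform) were kept 16 h in serum-free medium, then used 48 h after transfection. Cells were preincubated 10 min at 37 °C with 50 μM zardaverine in serum-free medium with 10 mM MgCl2. Test ligand at 10 μM was added, then 10 μM forskolin for 15 min. Cells were extracted with HClO4 and cAMP was measured by [3H]cAMP assay, as % of forskolin-induced level; three independent experiments.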

[9] = biological target: Adenosine A2A receptor (Homo sapiens) (UniProt P29274); test: Displacement of [3H]ZM241385 from human A2aR/D2R (long isoform) heteromer expressed in mouse Ltk cells by scintillation counting; type: cell-based
In short: as §1
Target sequence in this assay (P29274 whole entry, canonical isoform): as the sequence (P29274 whole entry, canonical isoform) above

[10] = Displacement of [3H]ZM241385 from A2aR dimer in lamb striatum membrane assessed as high affinity macroscopic equilibrium dissociation constant by scintillation counting; type: cell membranes, Ovis aries
In short: as §2

[11] = biological target: D(2) dopamine receptor (Homo sapiens) (UniProt P14416); test: Displacement of [3H]YM09151-2 from human D2R expressed in mouse Ltk cells by scintillation counting relative to control; type: cell-based
In short: as §1

[12] = Displacement of [3H]YM09151-2 from D2R (long isoform) dimer in lamb striatum membrane high affinity macroscopic equilibrium dissociation constant by scintillation counting; type: cell membranes, Ovis aries
In short: as §2

Row | Activity [1] | Activity [2] | Activity [3] | Activity [4] | Activity [5] | Activity [6] | Ki [7] | Activity [8] | Activity [9] | Ki [10] | Activity [11] | Ki [12] | SMILES
1 | inactive | Active | Active | Active | Active | Active | 0.5 µM | 78% | Active | 0.05 µM | inactive | 0.0018 µM | CCCN(CCc1ccc(NC(=O)CCC(N)C(=O)NCCCCC(NC(=O)CCC(=O)NCCOCCOCCNC(=O)CCC(=O)NCCOCCOCCNC(=O)CCC(=O)NCCOCCOCCNC(=O)C(CCCCNC(=O)C(N)CCCCNC(=O)COc2ccc(-c3nc4c([nH]3)c(=O)n(CCC)c(=O)n4CCC)cc2)NC(C)=O)C(N)=O)cc1)C1CCc2c(O)cccc2C1 (centres undefined)
2 | inactive | Active | Active | Active | Active | Active | 7 µM | 87% | Active | 0.059 µM | inactive | 0.0011 µM | CCCN(CCc1ccc(NC(=O)CCC(N)C(=O)NCCCCC(NC(=O)CCC(=O)NCCOCCOCCNC(=O)C(CCCCNC(=O)C(N)CCCCNC(=O)COc2ccc(-c3nc4c([nH]3)c(=O)n(CCC)c(=O)n4CCC)cc2)NC(C)=O)C(N)=O)cc1)C1CCc2c(O)cccc2C1 (centres undefined)
